Assay results reported in ChEMBL document CHEMBL1122971, “Aldosterone antagonists. 1. Synthesis and biological activities of 11 beta,18-epoxypregnane derivatives” (J Med Chem, 1985).
Values joined by “and” are separate entries in the source; they are usually repeats but may differ in a detail not shown here. Equal entries are not always repeated. Active and inactive are the calls of the source. No cut-off for these calls is given here.

Key:
[1] = target: T1, Mineralocorticoid receptor (Rattus norvegicus) (UniProt P22199); assay: Relative binding affinity against mineralocorticoid receptor of rat kidney at 25 degree Centigrade
T1 sequence (whole entry): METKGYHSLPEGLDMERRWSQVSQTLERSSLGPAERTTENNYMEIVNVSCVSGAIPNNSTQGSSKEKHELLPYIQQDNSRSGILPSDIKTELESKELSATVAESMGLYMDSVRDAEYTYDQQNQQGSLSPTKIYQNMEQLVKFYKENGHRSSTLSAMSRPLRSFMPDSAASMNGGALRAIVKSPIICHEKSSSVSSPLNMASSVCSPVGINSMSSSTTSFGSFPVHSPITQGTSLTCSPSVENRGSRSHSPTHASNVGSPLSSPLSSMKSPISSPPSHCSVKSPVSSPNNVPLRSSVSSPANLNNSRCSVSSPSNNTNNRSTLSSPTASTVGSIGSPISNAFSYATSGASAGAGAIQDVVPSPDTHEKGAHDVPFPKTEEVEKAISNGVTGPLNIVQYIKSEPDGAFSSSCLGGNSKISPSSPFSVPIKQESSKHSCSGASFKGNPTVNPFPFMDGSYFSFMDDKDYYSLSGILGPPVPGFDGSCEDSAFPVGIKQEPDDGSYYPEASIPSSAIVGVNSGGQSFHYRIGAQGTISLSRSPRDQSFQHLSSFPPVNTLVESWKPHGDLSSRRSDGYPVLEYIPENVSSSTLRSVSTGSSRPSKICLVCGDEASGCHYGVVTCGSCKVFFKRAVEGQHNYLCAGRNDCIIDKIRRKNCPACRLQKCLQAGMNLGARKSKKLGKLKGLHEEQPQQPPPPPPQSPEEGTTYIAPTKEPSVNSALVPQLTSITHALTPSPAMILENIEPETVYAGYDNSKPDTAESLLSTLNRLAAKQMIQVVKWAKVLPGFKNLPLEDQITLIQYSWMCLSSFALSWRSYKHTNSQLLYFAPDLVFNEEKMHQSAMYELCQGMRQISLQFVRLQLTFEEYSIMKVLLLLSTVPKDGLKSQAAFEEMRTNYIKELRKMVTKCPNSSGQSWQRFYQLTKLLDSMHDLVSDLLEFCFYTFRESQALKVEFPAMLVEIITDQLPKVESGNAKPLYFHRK
Procedure, shortened: (§1)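 Kidney cytosol from male Sprague-Dawley rats (4-8 weeks), adrenalectomized 1-2 days before, prepared in pH 7.5 phosphate buffer with DTT, sucrose and 10 mM molybdate, spun at 200000g. Incubated with competitor (0.4 nM-40 μM) and about 1 nM 3H-aldosterone for 42-48 h at 0 °C or 100-120 min at 25/26 °C. Dextran-coated charcoal separation. RBA = ratio of 50%-inhibition concentrations versus aldosterone standard (=100).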

[2] = target: T1, Mineralocorticoid receptor (Rattus norvegicus); assay: Relative binding affinity against mineralocorticoid receptor of rat kidney at 0 degree Centigrade; procedure, shortened: as §1
[3] = target: T1, Mineralocorticoid receptor (Rattus norvegicus); assay: Relative binding affinity against mineralocorticoid receptor of rat kidney at 0 degree centigrade; value ranges from […]-[…]%
[4] = target: T1, Mineralocorticoid receptor (Rattus norvegicus); assay: Aldosterone (5 ug/kg) antagonist activity for urinary Na/k at 2500 ug/kg; type: functional; settings: Urine
Procedure, shortened: (§2)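 Male Slc:Wistar rats, 7 weeks old, bilaterally adrenalectomized 2 days before assay, kept on 0.45% NaCl. Sugar cubes replaced diet the next evening, with 6 mL 0.45% NaCl/100 g given ip that evening and again on assay morning. Aldosterone (5 μg/kg in sesame oil) or none given sc, test compound sc right after. Urinary Na and K measured by atomic absorption; Na/K reported as mean ± SE.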

[5] = target: T1, Mineralocorticoid receptor (Rattus norvegicus); assay: Aldosterone (5 ug/kg) antagonist activity for urinary Na/k at 25000 ug/kg; type: functional; settings: Urine; procedure, shortened: as §2
[6] = target: T1, Mineralocorticoid receptor (Rattus norvegicus); assay: Relative binding affinity against mineralocorticoid receptor of rat kidney at 25 degree centigrade; value ranges from […]-[…]%
[7] = target: T1, Mineralocorticoid receptor (Rattus norvegicus); assay: Aldosterone (5 ug/kg) antagonist activity for urinary Na/k at 250 ug/kg; type: functional; settings: Urine; procedure, shortened: as §2
[8] = target: T1, Mineralocorticoid receptor (Rattus norvegicus); assay: Aldosterone (5 ug/kg) antagonist and agonist activity for urinary Na/k at 0 ug/kg; type: functional; settings: Urine; procedure, shortened: as §2
[9] = target: T1, Mineralocorticoid receptor (Rattus norvegicus); assay: (§3) Aldosterone (0 ug/kg) antagonist and agonist activity for urinary Na/k at 0 ug/kg; type: functional; settings: Urine; procedure, shortened: as §2
[10] = target: T2, Androgen receptor (Rattus norvegicus) (UniProt P15207); assay: Relative binding affinity against androgen receptor of rat prostate at 0 degree centigrade; N means negative, < 0.1
T2 sequence (whole entry): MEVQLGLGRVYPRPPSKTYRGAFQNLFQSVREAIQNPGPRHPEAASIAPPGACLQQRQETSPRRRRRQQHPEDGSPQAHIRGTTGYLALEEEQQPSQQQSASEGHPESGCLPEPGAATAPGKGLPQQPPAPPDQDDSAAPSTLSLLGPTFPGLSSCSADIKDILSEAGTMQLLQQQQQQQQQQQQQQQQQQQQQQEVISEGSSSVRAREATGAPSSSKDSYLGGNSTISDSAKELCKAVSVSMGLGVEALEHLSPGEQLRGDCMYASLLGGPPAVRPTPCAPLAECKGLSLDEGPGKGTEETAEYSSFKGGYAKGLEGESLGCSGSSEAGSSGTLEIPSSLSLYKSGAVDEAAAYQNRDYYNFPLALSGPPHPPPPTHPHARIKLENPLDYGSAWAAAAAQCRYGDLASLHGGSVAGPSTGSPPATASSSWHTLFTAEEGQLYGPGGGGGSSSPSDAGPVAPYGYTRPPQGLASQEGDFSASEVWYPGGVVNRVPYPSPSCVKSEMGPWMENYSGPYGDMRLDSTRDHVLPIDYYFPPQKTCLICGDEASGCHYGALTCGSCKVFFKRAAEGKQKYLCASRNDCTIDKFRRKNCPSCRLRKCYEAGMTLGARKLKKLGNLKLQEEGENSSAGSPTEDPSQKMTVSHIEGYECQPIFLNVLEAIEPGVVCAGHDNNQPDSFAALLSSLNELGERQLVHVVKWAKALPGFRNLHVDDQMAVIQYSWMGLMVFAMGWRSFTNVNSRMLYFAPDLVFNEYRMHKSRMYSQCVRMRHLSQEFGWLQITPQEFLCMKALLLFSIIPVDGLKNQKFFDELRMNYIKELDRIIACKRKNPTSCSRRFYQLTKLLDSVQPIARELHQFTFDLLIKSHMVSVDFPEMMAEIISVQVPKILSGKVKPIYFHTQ
Procedure, shortened: (§4)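 Ventral prostate cytosol from rats (4-5 weeks) castrated 1 day before, prepared in pH 7.5 phosphate buffer and spun 2 h at 200000g. Incubated with competitor (0.4 nM-40 μM) and 3H-DHT or 3H-methylnandrolone for 16-20 h at 0 °C or 2 h at 15 °C. Dextran-coated charcoal separation. RBA taken against DHT standard (=100); negative means RBA <0.1%.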

[11] = target: T2, Androgen receptor (Rattus norvegicus); assay: Relative binding affinity against androgen receptor of rat prostate at 15 degree centigrade; N means negative, < 0.1; procedure, shortened: as §4
[12] = target: T1, Mineralocorticoid receptor (Rattus norvegicus); assay: Aldosterone (5 ug/kg) antagonist and agonist activity for urinary Na/k at 25 ug/kg; type: functional; settings: Urine; procedure, shortened: as §2
[13] = target: T1, Mineralocorticoid receptor (Rattus norvegicus); assay: Aldosterone (5 ug/kg) antagonist and agonist activity for urinary Na/k at 2.5 ug/kg; type: functional; settings: Urine; procedure, shortened: as §2
[14] = target: T1, Mineralocorticoid receptor (Rattus norvegicus); assay: Aldosterone (0 ug/kg) antagonist and agonist activity for urinary Na/k at 2.5 ug/kg; type: functional; settings: Urine; procedure, shortened: as §2
[15] = target: T1, Mineralocorticoid receptor (Rattus norvegicus); assay: Aldosterone (0 ug/kg) antagonist and agonist activity for urinary Na/k at 25 ug/kg; type: functional; settings: Urine; procedure, shortened: as §2
[16] = target: T1, Mineralocorticoid receptor (Rattus norvegicus); assay: as §3; type: functional; settings: Urine; procedure, shortened: as §2; remark: listed apart in the source
[17] = target: T1, Mineralocorticoid receptor (Rattus norvegicus); assay: Aldosterone (0 ug/kg) antagonist and agonist activity for urinary Na/k at 2500 ug/kg; type: functional; settings: Urine; procedure, shortened: as §2
[18] = target: T1, Mineralocorticoid receptor (Rattus norvegicus); assay: Aldosterone (0 ug/kg) antagonist and agonist activity for urinary Na/k at 25000 ug/kg; type: functional; settings: Urine; procedure, shortened: as §2
[19] = target: T1, Mineralocorticoid receptor (Rattus norvegicus); assay: Aldosterone (5 ug/kg) antagonist and agonist activity for urinary Na/k at 25000 ug/kg; type: functional; settings: Urine; procedure, shortened: as §2
[20] = target: T1, Mineralocorticoid receptor (Rattus norvegicus); assay: Aldosterone (5 ug/kg) antagonist and agonist activity for urinary Na/k at 2500 ug/kg; type: functional; settings: Urine; procedure, shortened: as §2
[21] = target: T1, Mineralocorticoid receptor (Rattus norvegicus); assay: Agonist activity for urinary Na/k at 25000 ug/kg; type: functional; settings: Urine; procedure, shortened: as §2
[22] = target: T1, Mineralocorticoid receptor (Rattus norvegicus); assay: Relative binding affinity against mineralocorticoid receptor of rat kidney at 0 degree centigrade; value ranges from 44-58%; procedure, shortened: as §1
[23] = target: T1, Mineralocorticoid receptor (Rattus norvegicus); assay: Agonist activity for urinary Na/k at 250 ug/kg; type: functional; settings: Urine; procedure, shortened: as §2
[24] = target: T1, Mineralocorticoid receptor (Rattus norvegicus); assay: Agonist activity for urinary Na/k at 2500 ug/kg; type: functional; settings: Urine; procedure, shortened: as §2
[25] = target: T1, Mineralocorticoid receptor (Rattus norvegicus); assay: Aldosterone (5 ug/kg) antagonist activity for urinary Na/k at 0 ug/kg; type: functional; settings: Urine; procedure, shortened: as §2
[26] = target: T1, Mineralocorticoid receptor (Rattus norvegicus); assay: Aldosterone (0 ug/kg) antagonist activity for urinary Na/k at 0 ug/kg; type: functional; settings: Urine; procedure, shortened: as §2
[27] = target: T1, Mineralocorticoid receptor (Rattus norvegicus); assay: Aldosterone (0 ug/kg) antagonist and agonist activity for urinary Na/k at 250 ug/kg; type: functional; settings: Urine; procedure, shortened: as §2
[28] = target: T1, Mineralocorticoid receptor (Rattus norvegicus); assay: Aldosterone (5 ug/kg) antagonist and agonist activity for urinary Na/k at 250 ug/kg; type: functional; settings: Urine; procedure, shortened: as §2
[29] = target: T1, Mineralocorticoid receptor (Rattus norvegicus); assay: Relative binding affinity against mineralocorticoid receptor of rat kidney at 0 degree centigrade; value ranges from 36-63%; procedure, shortened: as §1

| SMILES | RBA [1] [%] | RBA [2] [%] | Activity [8] | Activity [9] | RBA [10] | Activity [17] | Activity [20] | also measured |
| --- | --- | --- | --- | --- | --- | --- | --- | --- |
| C[C@]12CCC(=O)C=C1CC[C@@H]1[C@@H]2[C@@H](O)C[C@]2(C=O)[C@@H](C(=O)CO)CC[C@@H]12 | 100 | 100 | – | – | – | – | – | – |
| CC(=O)S[C@@H]1CC2=CC(=O)CC[C@]2(C)[C@H]2CC[C@@]3(C)[C@@H](CC[C@@]34CCC(=O)O4)[C@H]12 | – | – | – | – | – | – | – | RBA [3]: 2.3%; Activity [4]: 1.47; Activity [5]: 2.83; RBA [6]: 11%; Activity [7]: 0.93 |
| CC12CCC(=O)C=C1CCC1C3CCC(C(=O)CO)C34COC(C4)[C@@]12F (stereo not given in full) | 270 | 320 | 1 | 4.8 | inactive | – | – | RBA [11]: inactive; Activity [12]: 0.1; Activity [13]: 0.7; Activity [14]: 2.8; Activity [15]: 0.3 |
| CC12CCC(=O)C=C1CCC1C3CC[C@@]4(CCC(=O)O4)C34COC(C4)[C@@H]12 (stereo not given in full) | 1.1 | 1.8 | 1.1 and 0.7 | 3.8 | – | 8.8 | 2.4 | Activity [16]: 7.7; Activity [18]: 3.8; Activity [19]: 2.2 |
| CC(=O)S[C@@H]1CC2=CC(=O)CCC2(C)C2C3CC4(CO3)C(CC[C@@]43CCC(=O)O3)C21 (stereo not given in full) | 0.4 | 0.1 | 1.1 | 7.7 | – | 6.4 | 1.6 | – |
| CC12CCC(=O)C=C1CCC1C3CC[C@@]4(CCC(=O)O4)C34COC(C4)[C@@]12F (stereo not given in full) | 23 | – | 0.4 | 5.1 | inactive | 3.5 | 2.5 | Activity [21]: 1.95; RBA [11]: inactive; Activity [4]: 2.08; RBA [22]: 44%; Activity [5]: 2.13; Activity [23]: 3.42; Activity [24]: 2.7; Activity [25]: 0.75; Activity [26]: 4.07; Activity [7]: 1.33 |
| CC12CCC(=O)C=C1CCC1C3CCC(C(=O)CO)C34COC(C4)[C@@H]12 (stereo not given in full) | 32 | – | 0.8 | 3.5 | inactive | – | – | Activity [27]: 1.8; Activity [28]: 1.7; RBA [29]: 36% |
